Here are results for five molecules from ChEMBL document CHEMBL1155277, “Synthesis of new 4-isopropylthiazole hydrazide analogs and some derived clubbed triazole, oxadiazole ring systems--a novel class of potential antibacterial, antifungal and antitubercular agents” (Eur J Med Chem, 2009).

One data set concerns Enterococcus faecalis. Nature of the data set: Antimicrobial activity against Streptococcus faecalis ATCC 14506 after 24 hrs by broth microdilution method. The data set is classed as functional. The note with it: ATCC 14506, 24 h. Summed up:
(§1)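 Broth microdilution in tubes. Compounds were dissolved at 10 mg in 1 mL DMSO and diluted in Mueller-Hinton Broth for bacteria or Sabouraud Liquid Medium for yeasts and A. niger. Final concentrations were 1–500 µg/mL (1, 2, 4, 8, 16, 31.25, 62.5, 125, 250, 500), with DMSO at most 1% v/v. Inoculum was 10^5 cfu/mL, incubated at 37 °C for 24 h. MIC was the lowest concentration giving complete growth inhibition. Media and media-plus-DMSO served as growth controls.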
For orientation: Broth dilution looks for growth in wells or tubes with falling amounts of substance.

In another data set the test system is Saccharomyces cerevisiae. Nature of the data set: Antimicrobial activity against Saccharomyces cerevisiae ATCC 9763 after 24 hrs by broth microdilution method. It is filed as functional. The note with it: ATCC 9763, 24 h. In short, it runs like this: as §1
The test system of another data set is Candida tropicalis. The data set can be described thus: Antimicrobial activity against Candida tropicalis ATCC 1369 after 24 hrs by broth microdilution method. The note with it: ATCC 1369, 24 h. The data set is classed as functional. In short, it runs like this:
as §1

Data set [1] concerns A549. Nature of the data set: Cytotoxicity against human A549 cell at 250 uM by MTT assay relative to control. The data set is classed as cell-based. Particulars: a549, 250 µM; call rule not given here. Summed up:
(§2)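 A549 lung adenocarcinoma cells were grown with 10% and 0.2% FBS. Compounds were held as 10 mM DMSO stocks and diluted in culture medium; cells were treated at 250 µM. Viability was read by MTT reduction against untreated cells and a DMSO vehicle control. The work was done as two experiments, each with triplicate readings.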

For a further data set, the system named is Bacillus subtilis. The data set can be described thus: Antimicrobial activity against Bacillus subtilis ATCC 60511 after 24 hrs by broth microdilution method. It is filed as functional. The note with it: ATCC 60511, 24 h. In short, it runs like this:
as §1

The next data set relates to Aspergillus niger. Nature of the data set: Antimicrobial activity against Aspergillus niger ATCC 6275 after 24 hrs by broth microdilution method. The data set is classed as functional. The note with it: ATCC 6275, 24 h. Summed up: as §1
The next data set deals with Escherichia coli. The data set can be described thus: Antimicrobial activity against Escherichia […] after 24 hrs by broth microdilution method. It is filed as functional. Summed up: as §1
Data set [2] has as its system Mycobacterium tuberculosis. The data set can be described thus: Antitubercular activity against Mycobacterium tuberculosis H37Rv after 21 days by broth dilution assay. The data set is classed as functional. The note with it: 504 h. Summed up:
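H37Rv frozen stock in Middlebrook 7H9 broth with 10% albumin-dextrose-catalase and 0.2% glycerol, thawed and diluted to 10⁵ cfu mL⁻¹. Compounds dissolved in DMSO, diluted in broth (final DMSO 1.3%). U-tubes inoculated, incubated 37 °C for 21 days. Growth scored visually against drug-free and inoculum-free controls and isoniazid. MIC = lowest concentration inhibiting […] of starting population.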

A further data set concerns Pseudomonas aeruginosa. Nature of the data set: Antimicrobial activity against Pseudomonas aeruginosa ATCC 10145 after 24 hrs by broth microdilution method. It is filed as functional. The note with it: ATCC 10145, 24 h. In short, it runs like this: as §1
Another data set relates to Staphylococcus aureus. The data set can be described thus: Antimicrobial activity against Staphylococcus aureus ATCC 11632 after 24 hrs by broth microdilution method. It is filed as functional. Particulars: ATCC 11632, 24 h. Summed up: as §1
For another data set, the system named is Klebsiella pneumoniae. The data set can be described thus: Antimicrobial activity against Klebsiella pneumoniae ATCC 10031 after 24 hrs by broth microdilution method. The data set is classed as functional. The note with it: ATCC 10031, 24 h. Summed up:
as §1

Data set [3] has as its system A549. The data set can be described thus: Cytotoxicity against human A549 cell at 250 uM by MTT assay. The data set is classed as cell-based. Particulars: a549, 250 µM. Summed up:
as §2
For orientation: Formazan colour is commonly taken as a measure of viable cells.

Each structure is given as a SMILES string. ≈ marks a conversion by molar mass, not a printed value.

Broadly, the MIC is the lowest concentration that inhibits growth of the organism. The low end stands for inhibition by little substance, the high end for a need for much substance.

Turning to `COc1cc(C2OC(c3nc(C(C)C)cs3)=NN2C(C)=O)cc(OC)c1OC` (stereo not drawn), the minimal inhibitory concentration (MIC) was 16 µg/mL (≈ 39.5 µM) against Enterococcus faecalis; 31.2 µg/mL (≈ 77.1 µM) against Saccharomyces cerevisiae; 16 µg/mL (≈ 39.5 µM) in the data set on Candida tropicalis; 16 µg/mL (≈ 39.5 µM) in the data set with Bacillus subtilis; 16 µg/mL (≈ 39.5 µM) against Aspergillus niger; 31.2 µg/mL (≈ 77.1 µM) in the data set with Escherichia coli. Also, the MIC in data set [2] came out at 31.2 µg/mL (≈ 77.1 µM); with Pseudomonas aeruginosa, 16 µg/mL (≈ 39.5 µM); in the data set on Staphylococcus aureus it was 62.5 µg/mL (≈ 154 µM); against Klebsiella pneumoniae it was 31.2 µg/mL (≈ 77.1 µM). Further, the Activity with A549 [1] amounted to 50%.
On to `CC(=O)N1N=C(c2nc(C(C)C)cs2)OC1c1cccc(Cl)c1Cl` (stereo not drawn), for which the MIC with Enterococcus faecalis turned out to be 16 µg/mL (≈ 41.6 µM); in the data set with Saccharomyces cerevisiae it was 16 µg/mL (≈ 41.6 µM); against Candida tropicalis, 16 µg/mL (≈ 41.6 µM); with Bacillus subtilis, 16 µg/mL (≈ 41.6 µM); in the data set on Aspergillus niger, 31.2 µg/mL (≈ 81.3 µM); in the data set with Escherichia coli, 125 µg/mL (≈ 325 µM). For the same molecule, the minimal inhibitory concentration (MIC) in data set [2] amounted to 62.5 µg/mL (≈ 163 µM); against Pseudomonas aeruginosa, 31.2 µg/mL (≈ 81.3 µM); against Staphylococcus aureus, 125 µg/mL (≈ 325 µM); with Klebsiella pneumoniae, 125 µg/mL (≈ 325 µM).
In the case of `CC(C)c1csc(-c2nnc(S)n2N)n1`, the minimal inhibitory concentration (MIC) with Enterococcus faecalis worked out at 31.2 µg/mL (≈ 129 µM); against Saccharomyces cerevisiae, 16 µg/mL (≈ 66.3 µM); in the data set on Candida tropicalis it was 8 µg/mL (≈ 33.1 µM); in the data set with Bacillus subtilis, 8 µg/mL (≈ 33.1 µM); with Aspergillus niger, 8 µg/mL (≈ 33.1 µM); against Escherichia coli it was 31.2 µg/mL (≈ 129 µM). For the same molecule, the MIC is 8 µg/mL (≈ 33.1 µM) in data set [2], 16 µg/mL (≈ 66.3 µM) with Pseudomonas aeruginosa, 125 µg/mL (≈ 518 µM) against Staphylococcus aureus and 31.2 µg/mL (≈ 129 µM) in the data set on Klebsiella pneumoniae. In the data set with A549 [1], the Activity is 50%.
On to `CC(=O)N1N=C(c2nc(C(C)C)cs2)OC1c1ccc([N+](=O)[O-])cc1` (stereo not drawn), for which the MIC in the data set with Enterococcus faecalis came out at 125 µg/mL (≈ 347 µM); against Saccharomyces cerevisiae, 500 µg/mL (≈ 1390 µM); with Candida tropicalis it was 125 µg/mL (≈ 347 µM); against Bacillus subtilis, 250 µg/mL (≈ 694 µM); against Aspergillus niger, 31.2 µg/mL (≈ 86.7 µM); with Escherichia coli, 250 µg/mL (≈ 694 µM). Moreover, the MIC in data set [2] is 62.5 µg/mL (≈ 173 µM); in the data set with Pseudomonas aeruginosa, 125 µg/mL (≈ 347 µM); against Staphylococcus aureus, 125 µg/mL (≈ 347 µM); in the data set on Klebsiella pneumoniae it was 125 µg/mL (≈ 347 µM).
For `CC(=O)N1N=C(c2nc(C(C)C)cs2)OC1c1ccc(O)cc1` (stereo not drawn), the minimum inhibitory concentration (MIC) was found to be 31.2 µg/mL (≈ 94.3 µM) in the data set on Enterococcus faecalis; 31.2 µg/mL (≈ 94.3 µM) with Saccharomyces cerevisiae; 16 µg/mL (≈ 48.3 µM) against Candida tropicalis; 16 µg/mL (≈ 48.3 µM) with Bacillus subtilis; 16 µg/mL (≈ 48.3 µM) against Aspergillus niger; 16 µg/mL (≈ 48.3 µM) in the data set on Escherichia coli. In addition, the MIC in data set [2] amounted to 31.2 µg/mL (≈ 94.3 µM); against Pseudomonas aeruginosa it was 31.2 µg/mL (≈ 94.3 µM); in the data set with Staphylococcus aureus it was 125 µg/mL (≈ 377 µM); with Klebsiella pneumoniae it was 31.2 µg/mL (≈ 94.3 µM). In addition, in the data set on A549 [3], the result was Active.
